# From ChEMBL document CHEMBL1140719, “A Drosophila model to identify polyamine-drug conjugates that target the polyamine transporter in an intact epithelium” (J Med Chem, 2008)
# Tests used:
# [1] = Inhibition of disc eversion in Drosophila melanogaster imaginal disc cells at 18 uM; assay type: functional
# How it was run: (§1)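 Larvae are Oregon-R, from eggs laid for 24 h at 25 °C on cornmeal medium with bromophenol blue. About 30 leg imaginal discs per culture are cultured 15 h at 25 °C in 1 mL minimal Robb's medium (pH 7.2) with 1 µg/mL 20-hydroxyecdysone and 18 µM compound. Spermidine at 100 µM is added as competitor where stated.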
# [2] = Inhibition of PAT assessed as cytotoxicity against CHO cells; assay type: cell-based; conditions: Cricetulus griseus
# [3] = Inhibition of disc eversion in Drosophila melanogaster imaginal disc cells at 18 uM in presence of spermidine; assay type: functional; how it was run: as §1
# polyamine transporter = assay: Ratio of IC50 for polyamine transporter deficient […] cells to IC50 for CHO cells; assay type: cell-based, Cricetulus griseus; conditions: chinese hamster, polyamine transporter deficient […] cells and CHO cells; read-out: Ratio IC50
# How it was run: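 The ratio is the IC50 in the polyamine-transport-deficient CHO-MG line (MGBG-resistant after ethylmethanesulfonate mutagenesis) divided by the IC50 in parental CHO cells.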
# [4] = Cytotoxicity against polyamine transporter deficient […] cells; assay type: ADME, cell-based; conditions: Cricetulus griseus
# L1210 = assay: Cytotoxicity against mouse L1210 cells; assay type: functional, cell-based
# [5] = Cytotoxicity against Drosophila melanogaster imaginal disc cells by Trypan blue exclusion test; assay type: cell-based
# How it was run: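 Oregon-R Drosophila melanogaster leg imaginal discs are dissected in Ringer's with 0.1% BSA and cultured 15 h at 25 °C in minimal Robb's medium (pH 7.2). The medium holds 18 µM conjugate and 1 µg/mL 20-hydroxyecdysone. Viability of noneverted disc cells is then judged by Trypan blue exclusion, with everted control discs for comparison.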
compound,measurement,setting,value
NCCCCNCc1c2ccccc2cc2ccccc12,inhibition at 18 µM,[1],78.4%
same,IC50,[2],7.7 µM
same,inhibition at 18 µM,[3],100%
same,selectivity ratio,polyamine transporter,1
same,IC50,[4],7.6 µM
NCCCNCc1c2ccccc2cc2ccccc12,inhibition at 18 µM,[1],95.2%
same,IC50,[2],2.3 µM
same,inhibition at 18 µM,[3],100%
same,selectivity ratio,polyamine transporter,1
same,IC50,[4],2.4 µM
same,IC50,L1210,2.2 µM
CCN(CCCNCCCN)Cc1c2ccccc2cc2ccccc12,inhibition at 18 µM,[1],88.5%
same,IC50,[2],5.3 µM
same,inhibition at 18 µM,[3],100%
same,selectivity ratio,polyamine transporter,0.8
same,IC50,[4],4 µM
same,IC50,L1210,2.2 µM
CCN(CCCN)Cc1c2ccccc2cc2ccccc12,inhibition at 18 µM,[1],75.7%
same,IC50,[2],7.7 µM
same,inhibition at 18 µM,[3],90%
same,selectivity ratio,polyamine transporter,0.9
same,IC50,[4],6.6 µM
same,IC50,L1210,5.1 µM
NCCCNCCCCNCc1c2ccccc2cc2ccccc12,inhibition at 18 µM,[1],73.9%
same,Activity,[5],Toxic
same,IC50,[2],0.4 µM
same,inhibition at 18 µM,[3],23.8%
same,selectivity ratio,polyamine transporter,24
same,IC50,[4],9.5 µM
same,IC50,L1210,0.4 µM
CCN(CCCCNCCCCN)Cc1c2ccccc2cc2ccccc12,inhibition at 18 µM,[1],5.5%
same,selectivity ratio,polyamine transporter,1
same,IC50,[4],21.9 µM
NCCCCNCCCNCc1c2ccccc2cc2ccccc12,inhibition at 18 µM,[1],7.8%
same,IC50,[2],2.5 µM
same,inhibition at 18 µM,[3],9.9%
same,selectivity ratio,polyamine transporter,3.5
same,IC50,[4],8.8 µM
same,IC50,L1210,0.7 µM
NCCCCNCCCCNCc1c2ccccc2cc2ccccc12,inhibition at 18 µM,[1],97.6%
same,Activity,[5],Toxic
same,IC50,[2],0.45 µM
same,inhibition at 18 µM,[3],8.7%
same,selectivity ratio,polyamine transporter,148
same,IC50,[4],66.7 µM
NCCCNCCCNCc1c2ccccc2cc2ccccc12,inhibition at 18 µM,[1],85.4%
same,IC50,[2],1.9 µM
same,inhibition at 18 µM,[3],100%
same,selectivity ratio,polyamine transporter,1.8
same,IC50,[4],3.4 µM
NCCCCNCCCN [SPERMIDINE],inhibition at 18 µM,[1],4.8%
